From ChEMBL document CHEMBL4689842, “EUbOPEN Chemogenomics Library wave 1” (2021)
Several values for one entry are separate records, joined by “and”; a condition that tells them apart may be missing. Equal entries are not always repeated.

How the values were obtained:
Assay type in all cases: toxicity, cell-based
[1] = test system: Fibroblast; test: Multiplex assay against human fibroblast; details: 10 µM, compound concentration 10 uM
Outline: (§1)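 At seeding, live cells were stained with Hoechst33342, BioTracker Green Microtubule Cytoskeleton Dye, MitoTracker Red and Annexin V Alexa Fluor 680. After compound addition they were imaged on a CQ1 microscope at 37°C and 5% CO2, and CellPathfinder machine-learning gating sorted them into Hoechst high-intensity objects or normal cells, with normal cells further split into healthy, pyknosed or fragmented nuclei and pyknosed cells into mitotic or apoptotic. Tubulin, mitochondrial-mass and membrane-permeability phenotypes are given as per cents of cells with healthy nuclei.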

[2] = test system: U2OS; test: Incucyte cell viability with U2OS; details: human, 10 µM, compound concentration 10 uM; note: filed as whole numbers so only -1 and 0 and 1 occur
[3] = test system: Fibroblast; test: Incucyte cell viability with human fibroblast; details: 10 µM, compound concentration 10 uM; note: filed as whole numbers so only -1 and 0 and 1 occur
[4] = test system: HEK-293T; test: Incucyte cell viability with HEK293T; details: human, 10 µM, compound concentration 10 uM; note: filed as whole numbers so only -1 and 0 and 1 occur
[5] = test system: HEK-293T; test: Multiplex assay against HEK293T; details: human, 10 µM, compound concentration 10 uM; outline: as §1;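 for Population Tubulin-Different-Phenotype (%): share of the cells with healthy nuclei that show this phenotype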
[6] = test system: U2OS; test: Multiplex assay against U2OS; details: human, 10 µM, compound concentration 10 uM; outline: as §1
[7] = 6 h, replicate number 1, timepoint 6 hours
[8] = 12 h, replicate number 1, timepoint 12 hours
[9] = 18 h, replicate number 1, timepoint 18 hours
[10] = 24 h, replicate number 1, timepoint 24 hours

## Cn1c(-c2csc(C3CCN(CC4=NC5N=CC=CC5N4)CC3)n2)nc2ccccc21 (configuration not stated) [BAY-070]
[1]; 12 h, replicate 1
  Population Apoptotic (%): 66% and 86%
  Population Fragmented Nuclei (%): 30% and 26%
  Population Healthy Nuclei (%): 53% and 58%
  Population Hoechst High Intensity Objects (%): 11% and 14%
  Population Membrane Permeable-Phenotype (%): 12% and 9%
  Population Mitochondria Different-Phenotype (%): 4%
  Population Mitotic Cells (%): 33% and 13%
  Population Normal (%): 88% and 85%
  Population Pyknosed Nuclei (%): 15%
  Total Cell Count: 238 and 282
[1]; 12 h, replicate 2
  Population Fragmented Nuclei (%): 66% and 53%
  Population Healthy Nuclei (%): 21% and 36%
  Population Hoechst High Intensity Objects (%): 33% and 37%
  Population Membrane Permeable-Phenotype (%): 36% and 29%
  Population Normal (%): 66% and 62%
  Population Pyknosed Nuclei (%): 11% and 10%
  Total Cell Count: 77 and 75
[1]; 24 h, replicate 1
  Population Apoptotic (%): 51% and 62%
  Population Fragmented Nuclei (%): 23% and 16%
  Population Healthy Nuclei (%): 61% and 67%
  Population Hoechst High Intensity Objects (%): 10% and 13%
  Population Membrane Permeable-Phenotype (%): 9% and 8%
  Population Mitotic Cells (%): 48% and 37%
  Population Normal (%): 89% and 86%
  Population Pyknosed Nuclei (%): 15% and 16%
  Total Cell Count: 222 and 285
[1]; 24 h, replicate 2
  Population Fragmented Nuclei (%): 65% and 57%
  Population Healthy Nuclei (%): 23% and 30%
  Population Hoechst High Intensity Objects (%): 41% and 29%
  Population Membrane Permeable-Phenotype (%): 30% and 22%
  Population Mitotic Cells (%): 100% and 42%
  Population Normal (%): 58% and 70%
  Population Pyknosed Nuclei (%): 11%
  Population Tubulin-Different-Phenotype (%): 40% and 50%
  Total Cell Count: 74 and 84
[2]; 0 h, replicate number 1, timepoint 0 hours
  Growth Rate: 0
[2]; [7]
  Growth Rate: 0
[2]; [8]
  Growth Rate: 1
[2]; [9]
  Growth Rate: 0
[2]; 18 h, replicate number 2, timepoint 18 hours
  Growth Rate: 1
[2]; [10]
  Growth Rate: 1
[2]; 24 h, replicate number 2, timepoint 24 hours
  Growth Rate: 0
[3]; 0 h, replicate number 2, timepoint 0 hours
  Growth Rate: 1
[3]; [7]
  Growth Rate: 0
[3]; [8]
  Growth Rate: 1
[3]; [9]
  Growth Rate: 1
[3]; [10]
  Growth Rate: 1
[4]; [7]
  Growth Rate: 0
[4]; [8]
  Growth Rate: 0
[4]; [9]
  Growth Rate: 0
[4]; [10]
  Growth Rate: 0
[5]; 12 h, replicate 1
  Population Apoptotic (%): 19% and 14%
  Population Fragmented Nuclei (%): 25% and 9%
  Population Healthy Nuclei (%): 48% and 56%
  Population Hoechst High Intensity Objects (%): 16% and 14%
  Population Membrane Permeable-Phenotype (%): 5% and 3%
  Population Mitochondria Different-Phenotype (%): 5% and 8%
  Population Mitotic Cells (%): 80% and 85%
  Population Normal (%): 83% and 85%
  Population Pyknosed Nuclei (%): 26% and 33%
  Population Tubulin-Different-Phenotype (%): 7% and 10%
  Total Cell Count: 591 and 756
[5]; 12 h, replicate 2
  Population Apoptotic (%): 15% and 10%
  Population Fragmented Nuclei (%): 3% and 6%
  Population Healthy Nuclei (%): 82% and 88%
  Population Hoechst High Intensity Objects (%): 5% and 2%
  Population Membrane Permeable-Phenotype (%): 1%
  Population Mitochondria Different-Phenotype (%): 21%
  Population Mitotic Cells (%): 84% and 89%
  Population Normal (%): 94% and 97%
  Population Tubulin-Different-Phenotype (%): 14% and 5%
  Total Cell Count: 1063 and 1470
[5]; 24 h, replicate 1
  Population Apoptotic (%): 15% and 24%
  Population Fragmented Nuclei (%): 10% and 21%
  Population Healthy Nuclei (%): 63% and 62%
  Population Hoechst High Intensity Objects (%): 9% and 10%
  Population Membrane Permeable-Phenotype (%): 6%
  Population Mitochondria Different-Phenotype (%): 7% and 4%
  Population Mitotic Cells (%): 84% and 75%
  Population Normal (%): 90% and 89%
  Population Pyknosed Nuclei (%): 25% and 16%
  Total Cell Count: 694 and 578
[5]; 24 h, replicate 2
  Population Apoptotic (%): 9% and 17%
  Population Fragmented Nuclei (%): 14% and 5%
  Population Healthy Nuclei (%): 83% and 87%
  Population Hoechst High Intensity Objects (%): 2% and 5%
  Population Membrane Permeable-Phenotype (%): 5%
  Population Mitochondria Different-Phenotype (%): 1% and 11%
  Population Mitotic Cells (%): 90% and 82%
  Population Normal (%): 97% and 94%
  Total Cell Count: 2202 and 1248
[6]; 12 h, replicate 1
  Population Fragmented Nuclei (%): 2% and 3%
  Population Healthy Nuclei (%): 90%
  Population Hoechst High Intensity Objects (%): 5% and 3%
  Population Membrane Permeable-Phenotype (%): 6%
  Population Mitochondria Different-Phenotype (%): 10%
  Population Mitotic Cells (%): 91% and 70%
  Population Normal (%): 94% and 96%
  Population Pyknosed Nuclei (%): 6% and 11%
  Population Tubulin-Different-Phenotype (%): 22% and 8%
  Total Cell Count: 183 and 214
[6]; 12 h, replicate 2
  Population Fragmented Nuclei (%): 13% and 7%
  Population Healthy Nuclei (%): 84% and 89%
  Population Hoechst High Intensity Objects (%): 12% and 13%
  Population Membrane Permeable-Phenotype (%): 19% and 8%
  Population Mitochondria Different-Phenotype (%): 21% and 25%
  Population Mitotic Cells (%): 100% and 66%
  Population Normal (%): 87% and 86%
  Population Pyknosed Nuclei (%): 2%
  Population Tubulin-Different-Phenotype (%): 19% and 34%
  Total Cell Count: 96 and 145
[6]; 24 h, replicate 1
  Population Apoptotic (%): 50% and 40%
  Population Fragmented Nuclei (%): 5% and 3%
  Population Healthy Nuclei (%): 88% and 92%
  Population Hoechst High Intensity Objects (%): 3% and 2%
  Population Membrane Permeable-Phenotype (%): 10%
  Population Mitochondria Different-Phenotype (%): 17% and 14%
  Population Mitotic Cells (%): 50% and 60%
  Population Normal (%): 96% and 97%
  Population Pyknosed Nuclei (%): 6% and 3%
  Population Tubulin-Different-Phenotype (%): 15% and 30%
  Total Cell Count: 265 and 259
[6]; 24 h, replicate 2
  Population Apoptotic (%): 20% and 33%
  Population Fragmented Nuclei (%): 7% and 6%
  Population Healthy Nuclei (%): 87% and 84%
  Population Hoechst High Intensity Objects (%): 12%
  Population Mitochondria Different-Phenotype (%): 25% and 27%
  Population Mitotic Cells (%): 80% and 66%
  Population Normal (%): 87%
  Population Pyknosed Nuclei (%): 5% and 8%
  Population Tubulin-Different-Phenotype (%): 19% and 39%
  Total Cell Count: 108 and 180
